Laboratory results reported in ChEMBL document CHEMBL4811241, “Revisiting Pyrazolo[3,4-d]pyrimidine Nucleosides as Anti-Trypanosoma cruzi and Antileishmanial Agents” (J Med Chem, 2021).

Columns and labels:
[1] = tested on: Leishmania infantum; test: Antileishmanial activity against amastigote form of Leishmania infantum MHOM/MA(BE)/67 infected in Swiss mouse peritoneal macrophages assessed as reduction in parasite growth treated at 2 hrs post-infection and measured after 5 days by Giemsa staining based microscopic analysis; format: functional, organism-based; conditions: MHOM/MA(BE)/67, Peritoneal macrophage
Summary of the method: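 Swiss mouse peritoneal macrophages, harvested after 2-day potato-starch stimulation, infected 48 h after plating; compounds added 2 h post-infection.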

[2] = Cytotoxicity against human MRC-5 SV2 cells assessed as reduction in cell growth measured after 3 days by resazurin dye based fluorometric analysis; conditions: time 3 day
[3] = Selectivity index, ratio of CC50 for Swiss mouse peritoneal macrophages to IC50 for antileishmanial activity against amastigote form of Leishmania infantum MHOM/MA(BE)/67 infected in Swiss mouse peritoneal macrophages; format: toxicity; conditions: read-out: Ratio CC50/IC50
Summary of the method: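 Ratio of macrophage CC50 to L. infantum amastigote IC50, both taken from the same 5-day macrophage assay.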

[4] = Cytotoxicity against Swiss mouse peritoneal macrophages assessed as cell detachment, lysis and granulation measured after 5 days by microscopic analysis; format: cell-based, Peritoneal macrophage; conditions: time 5 day
Summary of the method: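 Scored within the Leishmania macrophage assay over 5 days: detachment, lysis and granulation judged semi-quantitatively by microscopy across at least 500 cells. CC50 derived from % reduction in normal cells versus untreated wells.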

[5] = tested on: Trypanosoma cruzi; test: Antitrypanosomal activity against nifurtimox-sensitive Trypanosoma cruzi Tulahuen CL2 infected in human MRC-5 SV2 cells assessed as inhibition of parasite growth measured after 7 days by spectrophotometric analysis; format: functional, organism-based; conditions: Tulahuen CL2, MRC-5 SV2, 168 h
[6] = Selectivity index, ratio of CC50 for human MRC-5 SV2 cells to IC50 for antitrypanosomal activity against nifurtimox-sensitive Trypanosoma cruzi Tulahuen CL2 infected in human MRC-5 SV2 cells; format: toxicity, cell-based; conditions: read-out: Ratio CC50/IC50
Summary of the method: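 Ratio of MRC-5SV2 CC50 (3-day resazurin assay) to IC50 against T. cruzi amastigotes in MRC-5SV2 cells (7-day CPRG assay).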

**Q.** With Nc1ncnc2c1c(Br)nn2[C@@H]1O[C@H](CO)[C@@H](F)[C@H]1O as the molecule, how does the IC50 [1] read?
**A.** 0.08 µM

**Q.** And the CC50 at 72 h [2]?
**A.** 0.23 µM

**Q.** And the selectivity ratio [3]?
**A.** 1

**Q.** What about the CC50 at 120 h [4] of the same molecule?
**A.** 0.13 µM

**Q.** What about the IC50 [5] of the same molecule?
**A.** 1.06 µM

**Q.** What does the source list for NC(=O)c1nn([C@@H]2O[C@H](CO)[C@@H](O)[C@H]2O)c2ncnc(N)c12?
**A.** IC50 [1]: 8.11 µM; CC50 at 72 h [2]: 0.25 µM; selectivity ratio [6]: 1; selectivity ratio [3]: 1; CC50 at 120 h [4]: 8 µM; IC50 [5]: 0.25 µM

**Q.** What does the source list for Nc1ncnc2c1c(/C=C/c1ccccc1)nn2[C@@H]1O[C@H](CO)[C@@H](O)[C@H]1O?
**A.** IC50 [1]: 50.8 µM; CC50 at 72 h [2]: > 64 µM; selectivity ratio [6]: > 4; selectivity ratio [3]: > 1; CC50 at 120 h [4]: > 64 µM; IC50 [5]: 16.5 µM

**Q.** For Nc1ncnc2c1c(I)nn2[C@@H]1O[C@H](CO)[C@@H](O)[C@H]1O, which IC50 [1] is on record?
**A.** 25.4 µM

**Q.** And the CC50 at 72 h [2]?
**A.** 25.4 µM

**Q.** And the selectivity ratio [6]?
**A.** 2

**Q.** What about the selectivity ratio [3] of the same molecule?
**A.** > 2

**Q.** And the CC50 at 120 h [4]?
**A.** > 64 µM

**Q.** And the IC50 [5]?
**A.** 12.6 µM

**Q.** With N#Cc1nn([C@@H]2O[C@H](CO)[C@@H](O)[C@H]2O)c2ncnc(N)c12 as the molecule, how does the IC50 [1] read?
**A.** 8 µM

**Q.** And the CC50 at 72 h [2]?
**A.** 34.6 µM

**Q.** And the selectivity ratio [6]?
**A.** 36

**Q.** What about the selectivity ratio [3] of the same molecule?
**A.** > 8

**Q.** And the CC50 at 120 h [4]?
**A.** > 64 µM

**Q.** What about the IC50 [5] of the same molecule?
**A.** 0.95 µM

**Q.** With Oc1ncnc2[nH]ncc12 [ALLOPURINOL] as the molecule, how does the IC50 [1] read?
**A.** 3.51 µM

**Q.** And the CC50 at 72 h [2]?
**A.** > 64 µM

**Q.** What about the selectivity ratio [6] of the same molecule?
**A.** > 7

**Q.** What about the selectivity ratio [3] of the same molecule?
**A.** > 18

**Q.** What about the CC50 at 120 h [4] of the same molecule?
**A.** > 64 µM

**Q.** What about the IC50 [5] of the same molecule?
**A.** 9.75 µM

**Q.** What does the source list for Nc1ncnc2c1c(-c1ccccn1)nn2[C@@H]1O[C@H](CO)[C@@H](O)[C@H]1O?
**A.** IC50 [1]: ≥ 50.8 µM; CC50 at 72 h [2]: 36.4 µM; selectivity ratio [6]: 1; selectivity ratio [3]: 1; CC50 at 120 h [4]: > 64 µM; IC50 [5]: 30.1 µM

**Q.** For Nc1ncnc2c1c(Cl)nn2[C@@H]1O[C@H](CO)[C@@H](O)[C@H]1O, which IC50 [1] is on record?
**A.** > 64 µM

**Q.** What about the CC50 at 72 h [2] of the same molecule?
**A.** > 64 µM

**Q.** What about the selectivity ratio [6] of the same molecule?
**A.** > 22

**Q.** What about the selectivity ratio [3] of the same molecule?
**A.** > 1

**Q.** And the CC50 at 120 h [4]?
**A.** > 64 µM

**Q.** What about the IC50 [5] of the same molecule?
**A.** 2.89 µM

**Q.** For C#Cc1nn([C@@H]2O[C@H](CO)[C@@H](O)[C@H]2O)c2ncnc(N)c12, which IC50 [1] is on record?
**A.** 10.4 µM

**Q.** And the CC50 at 72 h [2]?
**A.** ≥ 46.5 µM

**Q.** What about the selectivity ratio [6] of the same molecule?
**A.** 20

**Q.** And the selectivity ratio [3]?
**A.** 1

**Q.** What about the CC50 at 120 h [4] of the same molecule?
**A.** ≥ 8 µM

**Q.** And the IC50 [5]?
**A.** 2.78 µM

**Q.** For Nc1ncnc2c1c(-c1c[nH]nn1)nn2[C@@H]1O[C@H](CO)[C@@H](O)[C@H]1O, which IC50 [1] is on record?
**A.** 43.1 µM

**Q.** And the CC50 at 72 h [2]?
**A.** 0.6 µM

**Q.** And the selectivity ratio [6]?
**A.** 1

**Q.** And the selectivity ratio [3]?
**A.** > 1

**Q.** What about the CC50 at 120 h [4] of the same molecule?
**A.** > 64 µM

**Q.** And the IC50 [5]?
**A.** 0.43 µM

**Q.** Which IC50 [1] does the source give for CC(C)c1nn([C@@H]2O[C@H](CO)[C@@H](O)[C@H]2O)c2ncnc(N)c12 here?
**A.** > 64 µM

**Q.** What about the CC50 at 72 h [2] of the same molecule?
**A.** 10.6 µM

**Q.** And the selectivity ratio [6]?
**A.** < 1

**Q.** And the CC50 at 120 h [4]?
**A.** > 64 µM

**Q.** What about the IC50 [5] of the same molecule?
**A.** > 64 µM

**Q.** What does the source list for Nc1ncnc2c1c(CCc1ccccc1)nn2[C@@H]1O[C@H](CO)[C@@H](O)[C@H]1O?
**A.** IC50 [1]: > 64 µM; CC50 at 72 h [2]: > 64 µM; selectivity ratio [6]: > 1; CC50 at 120 h [4]: > 64 µM; IC50 [5]: 52.3 µM

**Q.** Which IC50 [1] does the source give for O=c1[nH]cnc2c1cnn2[C@@H]1O[C@H](CO)[C@@H](O)[C@H]1O here?
**A.** 6.66 µM

**Q.** What about the CC50 at 72 h [2] of the same molecule?
**A.** > 64 µM

**Q.** And the selectivity ratio [6]?
**A.** 9

**Q.** What about the selectivity ratio [3] of the same molecule?
**A.** 10

**Q.** What about the CC50 at 120 h [4] of the same molecule?
**A.** > 64 µM

**Q.** And the IC50 [5]?
**A.** 7.18 µM

**Q.** Which IC50 [1] does the source give for Nc1ncnc2c1c(-c1ccccc1)nn2[C@@H]1O[C@H](CO)[C@@H](O)[C@H]1O here?
**A.** > 64 µM

**Q.** What about the CC50 at 72 h [2] of the same molecule?
**A.** > 64 µM

**Q.** And the selectivity ratio [6]?
**A.** > 5

**Q.** What about the CC50 at 120 h [4] of the same molecule?
**A.** > 64 µM

**Q.** What about the IC50 [5] of the same molecule?
**A.** 13.1 µM

**Q.** Which results are given for Nc1ncnc2c1c(-c1ccc(Cl)cc1)nn2[C@@H]1O[C@H](CO)C[C@H]1O?
**A.** IC50 [1]: > 64 µM; CC50 at 72 h [2]: > 64 µM; selectivity ratio [6]: > 61; CC50 at 120 h [4]: > 64 µM; IC50 [5]: 1.04 µM

**Q.** Which IC50 [1] does the source give for Nc1ncnc2c1c(Oc1ccccc1)nn2[C@@H]1O[C@H](CO)[C@@H](O)[C@H]1O here?
**A.** 32 µM

**Q.** What about the CC50 at 72 h [2] of the same molecule?
**A.** > 64 µM

**Q.** And the selectivity ratio [3]?
**A.** > 2

**Q.** What about the CC50 at 120 h [4] of the same molecule?
**A.** > 64 µM

**Q.** And the IC50 [5]?
**A.** > 64 µM
